Test results as given in the EternaBench riboswitch data.

Tested on: MS2 coat protein
Experiment: apparent Kd, MS2 coat protein; higher = weaker binding; RNA-MaP array; FMN 200 µM where present
Method in brief: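 The apparent Kd is reported as the median of filtered per-cluster binding-curve fits. To get these curves, designs transcribed by stalled E. coli RNA polymerase on Illumina sequencing-chip clusters were titrated with SNAP-549-labelled MS2 coat protein from 0.7 or 1.5 nM, doubling to 3 µM. Titrations were run without and then with constant ligand in 100 mM Tris-HCl pH 7.5, 80 mM KCl, 4 mM MgCl2, BSA, DTT, yeast tRNA and Tween-20, and green signal was normalised to red-channel RNA signal and control-cluster median Fmax.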

[1] = designed as: OFF switch for flavin mononucleotide, no ligand
[2] = ligand present: flavin mononucleotide, designed as: OFF switch for flavin mononucleotide
[3] = designed as: ON switch for flavin mononucleotide, no ligand
[4] = ligand present: flavin mononucleotide, designed as: ON switch for flavin mononucleotide

Row | Sequence | apparent Kd [1] [nM] | apparent Kd [2] [nM] | apparent Kd [3] [nM] | apparent Kd [4] [nM]
1 | UUAUACAUGAGGAUCUCCCAUGACAUGAGGAUCACCCAUGUGCAGGAUAUACGUGAUAUAAUAUAGUAGAAGGGCAGACUAUAU | 119 | 130 | – | –
2 | AUGUUACAUGAGGAUCACCCAUGUGAGGAUAUGUGUACCCGUAAAAAAGUGUCGGGCCAUAGAAGGCAUUUGGA | 48.4 | 49.9 | – | –
3 | UUGUUAUAUGUAGGAUAUGCGUAUUAUUGUUAUGCAGAAGGACAUGAGGAUCACCCAUGUAUAUUAUUGUUAUAUAUUAUAUAU | 25.7 | 66.5 | – | –
4 | UUUACAUGAGGAUCACCCAUGUAUAGAACGGUUCAUUAAAGUGAGGAUAUACAUAAUUUUAAAUUGUAGAAGGCACUGGGUACA | – | – | 17.7 | 19.1
5 | GUCGGAAACGACAAGUAGCAAUCGGAGGAUAUUCAUGGAAACAUGAGGAUCACCCAUGUAAAUUGGGAGAAGGCCGAUUGCUAC | – | – | 1220 | 93.6
6 | UGAGCCGGCACUGAGGAUAUUCAUAUUUAAACAUGAGGAUCACCCAUGUAGGCCAGAAGGCCUUGGGAGAAGGCAGGUCGGCUCU | – | – | 399 | 24.6
7 | CACUCACAUGAGGAUCACCCAUGUCCUAGCAGGUCAGGAUAUAGCUCGGAUGCGUUGAGGCUAGAAGGGACAGGUU | – | – | 116 | 68.5
8 | GAUUAUAAGUAAGGAUAUGUAUAUGAAACAUCUACAGAAGGUACAUGAGGAUCACCCAUGUUCUUGCAGCGUGACUAUGUAAUC | 24 | 27.9 | – | –
9 | AGCUACGUUUCGUAGCAGCUAGAAAAGGAUAUUCAAUUUUUCACAUGAGGAUCACCCAUGUAUGUGAAGAAGGCGCCUAGAAAG | – | – | 50.4 | 35.9
10 | UAUUACCUAGGAUAUACAUGAGGAUCACCCAUGUCACGGGUCAACUUGUCCUACGCGUGUAGAAGGAGGGACCC | 21 | 21.4 | – | –
11 | UGUCGGAGCAGAGGAUAUUACAUGAGGAUCACCCAUGUAUAAAAUGGAAGCUGGAAACAGCAAUGUAAGAAGGCUGCUCCGACA | 61.2 | 288 | – | –
12 | GACUUGCAGCUAGGAUAUGGGCGAUCACAUGAGGAUCACCCAUGUCAACAUCAAAACAAGAUUAACCAGAAGGAGCCGCGGGCU | – | – | 17.3 | 63.9
13 | AGCUAGUCAGGAUAUACGAGAACGAACGAAGCAGUGAAGGGACAUGAGGAUCACCCAUGUAGAAGGGACUAGCA | 36 | 82.6 | – | –
14 | CCCUCACAUGAGGAUCACCCAUGUCAGGAUAUCUAGUCAGAUAGUGUAGCACUAAUGAAGAGAAGGGACGUAUA | 18.2 | 23.9 | – | –
15 | GGCAUAAACGAGGAUAUCGUAUCGGAAACGAUACGAGAAGGUGUAACAUGAGGAUCACCCAUGUUCCUCAAGCC | 36.7 | 34.8 | – | –
16 | AAAAAGCGAGGAUAUACGAGUCAAAGAAAAGACAAGGAGAAACAUGAGGAUCACCCAUGUAGAAGGCGCAAAAA | 20.5 | 23.3 | – | –
17 | GGGAAGUGAGGAUAUGCUGCUCGUCACUUGCGUGAUGAGUAGCAGAAGGUACAUGAGGAUCACCCAUGUAAAAA | 29.6 | 19 | – | –
18 | GUCGGGUGGGUAGGAUAUGGCUAUGUCUCAUUGCUAGAAGGACCAACUGCUACAUGAGGAUCACCCAUGUCGUAGUGCACCCGG | – | – | 149 | 27.5
19 | AAUUAGGUCACAGGAUAUACAACAUCCAUAGCUGUAGAAGGGUGUCAAAAUAAUAUCUGACAUGAGGAUCACCCAUGUUUCCAC | – | – | 15.8 | 12.7
20 | AUUUAUGGCCAGAAGGACAUGAGGAUCACCCAUGUAGGAUAUGGACGAUUUUGCUCGGCGGUUUGUUAAGGAAGCACCGGUGGU | – | – | 14.3 | 7.23
21 | UGUCGGAGCAGAGGAUAUAUACAUGAGGAUCACCCAUGUAAAUGGAAUAGCUGGAAACAGCAAGUAUAGAAGGCUGCUCCGACA | 37.4 | 112 | – | –
22 | UUUUUACAUGAGGAUCACCCAUGUCAGGAUAUGAUUAUAUUUUAUUAUUUUAUUUUUUUCAGAAGGGACUAUUA | 117 | 56.9 | – | –
23 | GGUCUACAUGAGGAUCACCCAUGUCAGGAUAUCGUGUGUUUUUUUUCGGCCGCGCGUGCGAGAAGGGACGUCUU | 17.6 | 18.1 | – | –
24 | GAAAUUCGGGCAGGAUAUGGGUGCCGUCAAGACAUGAGGAUCACCCAUGUCCCAUGCACGAGCGCUCAGAAGGGCUCAUUGCAG | – | – | 20.8 | 22
25 | UAGGACGUCGUAGGAUAUGUAGGAUAUUCCUACAUGAGGAUCACCCAUGUUGACAUGGAAGAAGGACAGAAGGACGAUGUCCAU | – | – | 224 | 4.61
26 | AAUGAUUGAUGAGGAUAUUGUGGUGAAACACGACGAGAAGGCAUAUGUCACAUGAGGAUCACCCAUGUGAGCUUUGUGGAUAUA | 25 | 28.9 | – | –
27 | GCCUUACCGGUCAGGAUAUACAUUUGUCACUCCUUGUAGAAGGGACAUGAGGAUCACCCAUGUACAUUACAUUC | 29 | 28.6 | – | –
28 | GGGUACAUCGGAGGAUAUCAUGUAAAUACAUGAGGAUCACCCAUGUCGAUGGAGACAUCGGUGAUUGAGAAGGCCGAUGUACCG | – | – | 14.8 | 90

Row | Sequence | apparent Kd [1] [nM] | apparent Kd [2] [nM] | apparent Kd [3] [nM] | apparent Kd [4] [nM]
29 | AACGCGUCAGGAUAUGCCAUAAAUUACCUAGUACGACCAUAGCAGAAGGGACAUGAGGAUCACCCAUGUGGGUA | 92 | 67.6 | – | –
30 | GGGUGGCGUAGAGGAUAUGUGUUACAUGAGGAUCACCCAUGUGCAUAUGAUGUUCGUGUGUGUGUAUAGAAGGCUACGUCGCUA | – | – | 14.4 | 17.7
31 | UUAAUUCGAAACAUGAGGAUCACCCAUGUGUUGUGGUUAAUAUAGGAUAUGAGGAUACUUUUUUGUCAGAAGGAUGAUGGUACU | – | – | 11.8 | 10.8
32 | AGAUAACAUGUAGGAUAUCGAGGCCUGAGGCCUCGAGAAGGACAUGAGGAUCACCCAUGUAGUUGUACCAUGGAAUCACGCACU | 340 | 645 | – | –
33 | UGUCGGUAGUAGAAGGGUAAGACAUGAGGAUCACCCAUGUGAUUUGGGUAUACAGGAUAUGCUUAUAUAUAAGAUUAAAUUAUU | 674 | 470 | – | –
34 | AUAAAUAUAGCGAUAUGAUCGAGAGAUCAUGUCGCUAAUGUUAGAAGGACAUGAGGAUCACCCAUGUAGGAUAUGGGAGUAUGA | – | – | 197 | 86
35 | AGAAAGUGAGGAUAUACGAAACCAGCCUAAAUGGCUGGAAAGUAGAAGGCACAUGAGGAUCACCCAUGUAAAGA | 24.4 | 31.6 | – | –
36 | GGUAAGAAGUGCGUGAGCUACUUGAGAAGGCGACAUGAGGAUCACCCAUGUCUGUUCCUCAAGUUCGAGGAUAUCAGGUAGUUG | 7.42 | 9.06 | – | –
37 | GAUUCACAUGAGGAUCACCCAUGUCGUUAUAUGGGAGGAUAUACGUGGACCGUAGUCCGCGUAGAAGGCCUAAUUG | – | – | 378 | 81.2
38 | AUCAUGUCAGGAUAUCUGAUAUGGAUCUUCGGAUCAAGUUCAGAGAAGGGACAUGAGGAUCACCCAUGUCGAAC | 25 | 42.4 | – | –
39 | AGUGCCUCGAGAGGAUAUAUACAUGAGGAUCACCCAUGUAACGAGGUGGAAACACCUCGAAAUGUAUAGAAGGCUCGAGGCACA | 28.4 | 50 | – | –
40 | UGUGCGUUGAUCUUCGAUCGGUGUACAUGAGGAUCACCCAUGUAGGAUAUUCAAAGACGCAGAUAGGAGAAGGACAUCGGAUUA | 19.2 | 17.2 | – | –
41 | AAGCGAAAGCUAAAAUAUCUAUCAGAGGAUAUUUAUGAUACAUGAGGAUCACCCAUGUGGCGCUGGGAGAAGGCUGAUAGAUAA | – | – | 12.9 | 6.79
42 | GCCGAAAAUGUGAGGAUAUACCUAUGGAAACAUAGGUAGAAGGCACAUGAGGAUCACCCAUGUGUCCAAACGGC | 19.9 | 64.6 | – | –
43 | CUGCCGUAGGAGAAGGACGGCGGGUUAUUUUUGUACAUGAGGAUCACCCAUGUAGGAUAUCCUACGUCAGGCGGCCUACUACAG | 13.7 | 19.8 | – | –
44 | UUUAGUAUCUAGGAUAUCUAGUACAUAGUAUCUAGAGAAGGAGAUACAUGAGGAUCACCCAUGUUCUGUGAUCU | 210 | 36.4 | – | –
45 | GGAAAGCGAGGAUAUACAUGAGGAUCACCCAUGUAAAAGAAAAGAAAAGAAAGAAAAUGUAGAAGGCGCAAAAA | 47.8 | 48.4 | – | –
46 | GGUGGACAUGAGGAUCACCCAUGUGAGGAUAUCGGCCGGCUAGUGGCGGCUGGCUUCUCGAGAAGGCGCAUAGU | 47.2 | 62.9 | – | –
47 | AAUCUGUCGGUAGGAUAUCAGUUUGGAGAGCCGACAUGAGGAUCACCCAUGUACAGAAUCAAGGGUGAGAAGGACCGGGUAGUU | – | – | 90.7 | 78.6
48 | ACGUAUCAUGUAGGAUAUGACCCAGGAAAUUGGUCAGAAGGACAUGAGGAUCACCCAUGUAGAGUAUGUUAGGAUGACGUAUGC | 115 | 165 | – | –
49 | UGUCGGAGCAGAGGAUAUUACAUGAGGAUCACCCAUGUAUGAACCAAGAGCUGGAAACAGCAAUGUAAGAAGGCUGCUCCGACA | 10.9 | 121 | – | –
50 | AGUAAGAUGCAGAAGGUGUUAGCUAGAGCUACGACAUGAGGAUCACCCAUGUACAAAAGCCCGUACAAGGAUAUGCAUCUUACA | – | – | 4.46 | 4.21
51 | GUCAGCUCGUGAGGAUAUACAACACUUCUUCGGCAGUGUAUUAAGAUCACAUGAGGAUCACCCAUGUAGAAGGCACGAGCUGAU | 14.1 | 231 | – | –
52 | GUAUAUAUAUAAGGAUAUAAGUCUAGGACAUGAGGAUCACCCAUGUGUGUCUUAGAAGGUAUAUAUGUAAUACUGUUACAGUAA | – | – | 64.8 | 14.2
53 | ACGGUCUUGUCAGGAUAUACAUGAGGAUCACCCAUGUAAUGCGGGUAGGAUAACAAGUCACUUAGGUAGAAGGGACAAGGGACU | 22.1 | 54.6 | – | –
54 | GCAUGCGUUCGAGGAUAUCGGUGAGAAACGGAACGAGAAGGCGAUAGAAUGUCUCAUCUUAUGAACAUGAGGAUCACCCAUGUA | – | – | 32.7 | 31.6
55 | UUAAAGGCAGGAUAUACAUUUUUUUUAUUAUCCUCAUUAUUACAUGAGGAUCACCCAUGUAGAAGGGCCAAAUU | 81.7 | 54.1 | – | –
